Screens from PubChem BioAssay.
LYPLA2 counter: counter-screen for PME1 inhibitors: inhibitors of human LYPLA2. recombinant LYPLA2, FP-Rh probe fluorescence polarization. inhibition, % at 5.9 µM. AID 2177. O95372. hit rate 0.38% among 320,000;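 active means inhibition above the screen-wide mean plus 3 SD, limit set per campaign, cut at about 26% in these data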;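 further: 0% = LYPLA2 with DMSO and 100% = wells lacking LYPLA2 enzyme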
Target sequence (O95372 whole entry, looked up): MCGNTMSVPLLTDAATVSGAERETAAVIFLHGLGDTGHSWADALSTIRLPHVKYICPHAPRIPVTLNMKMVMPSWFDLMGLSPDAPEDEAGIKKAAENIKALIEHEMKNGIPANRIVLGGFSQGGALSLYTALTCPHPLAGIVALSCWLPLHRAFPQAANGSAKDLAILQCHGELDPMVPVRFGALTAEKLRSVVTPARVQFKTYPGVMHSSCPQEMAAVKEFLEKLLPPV
proCasp7 act: counter-screen: procaspase-7 (human) activation; P55210; hit rate 0.093% among 330,000; recombinant procaspase-7, Ac-DEVD-pNA absorbance 405 nm; D23A/D198A/D206A triple mutant, cannot self-cleave; scale: DMSO 0, 5 µM enzyme 100; activation, % at 8.5 µM;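 active means percent activation above the screen-wide mean plus 3 SD, cut at about 25% in these data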
Target sequence (P55210 whole entry D23A/D198A/D206A): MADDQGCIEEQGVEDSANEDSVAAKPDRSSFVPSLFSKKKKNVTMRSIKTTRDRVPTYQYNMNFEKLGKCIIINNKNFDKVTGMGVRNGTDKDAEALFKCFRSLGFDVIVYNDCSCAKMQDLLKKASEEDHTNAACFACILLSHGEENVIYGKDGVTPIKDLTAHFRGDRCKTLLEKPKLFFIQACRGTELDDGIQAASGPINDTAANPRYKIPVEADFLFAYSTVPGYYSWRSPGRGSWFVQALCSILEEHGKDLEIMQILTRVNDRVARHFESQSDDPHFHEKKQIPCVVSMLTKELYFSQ
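System: Uncleavable procaspase-7 mutant enzyme; Amount: 2 µM procaspase-7 mutant as dispensed; Schedule: 1 h compound preincubation, 2 h substrate cleavage, 25 °C; Measured by: 405 nm absorbance of p-nitroaniline; Evaluation: percent activation from buffer-corrected 0–120 min absorbance change; Control set: low DMSO alone, high DMSO plus 5 µM PC-7.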
Fam108B counter: counter-screen for RBBP9 inhibitors: inhibitors of mouse Fam108B; recombinant Fam108B, FP-Rh probe fluorescence polarization; inhibition, % at 9.51 µM; hit rate 0.33% among 300,000;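 active means inhibition above the screen mean inhibition plus 3 SD, computed separately per campaign, cut at about 18% in these data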;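 further: inhibitors lower polarization as less probe binds the enzyme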
LYPLA1 counter: blocks human lysophospholipase 1, a PME1 counter-screen; O75608; recombinant LYPLA1, FP-Rh probe fluorescence polarization; inhibition, % at 5.9 µM; hit rate 0.16% among 320,000; AID 2174;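 active means inhibition above the mean of all tested compounds plus 3 SD, set per campaign, cut at about 14% in these data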;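 further: inhibitors block serine hydrolase probe labeling of LYPLA1 so polarization falls; 0% = enzyme with DMSO and 100% = wells lacking LYPLA1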
Target sequence (O75608 whole entry, looked up): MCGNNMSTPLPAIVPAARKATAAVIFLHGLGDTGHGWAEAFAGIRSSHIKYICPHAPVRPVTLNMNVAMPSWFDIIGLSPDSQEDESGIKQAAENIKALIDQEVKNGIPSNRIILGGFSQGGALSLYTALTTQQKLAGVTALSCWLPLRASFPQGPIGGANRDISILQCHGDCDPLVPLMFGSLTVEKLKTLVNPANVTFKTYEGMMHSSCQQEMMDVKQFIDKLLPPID
PME-1 inh: PME-1 (human) inhibition. AID 2130. hit rate 0.53% among 320,000. inhibition, % at 5.9 µM. Q9Y570. recombinant PME-1, FP-Rh probe fluorescence polarization;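 active means inhibition above the campaign mean of all compounds plus 3 SD, cut at about 26% in these data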;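 further: competitive labeling of PME-1 active site by serine hydrolase directed probe; 0% = PME-1 with DMSO and 100% = wells lacking PME-1 enzyme; inhibitors block probe labeling so polarization falls and inhibition rises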
proCasp3 act: procaspase-3 (human) activation. P42574. recombinant procaspase-3 D3A, Ac-DEVD-pNA absorbance 405 nm. activation, % at 8.5 µM. hit rate 0.11% among 330,000;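 active means activation above the mean of all tested compounds plus 3 SD, cut at about 21% in these data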;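 further: 0% = DMSO alone and 100% = DMSO wells spiked with extra 5 µM PC-3 D3A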
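Test system: Procaspase-3 D3A mutant, all three cleavage aspartates alanine | Dosing: Single dose, 8.5 µM nominal compound, 0.8% DMSO | Schedule: 1 h preincubation, 2 h reaction | Technique: 405 nm absorbance of p-nitroaniline, reads at 0 and 120 min | Repeats: One well per compound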
LYPLA2 confirm: counter-screen for PME1 inhibitors: confirmation of human LYPLA2 inhibitors. recombinant LYPLA2, FP-Rh probe fluorescence polarization. hit rate 72% among 1,100. inhibition, % at 5.9 µM. shares compounds with LYPLA2 counter;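 active means mean inhibition across replicates above the hit cutoff set in the primary screen, cut at about 26% in these data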;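 further: blocked labeling of the enzyme by serine hydrolase FP-Rh probe lowers polarization; 0% = enzyme with DMSO and 100% = wells lacking LYPLA2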
LYPLA2 gel ABPP: blocks human acyl-protein thioesterase 2 in gel ABPP; shares compounds with LYPLA2 counter; rhLYPLA2 in mouse brain proteome, gel ABPP FP-Rh; inhibition, % at 20 µM; hit rate 30% among 150; AID 652029;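 active means inhibition of LYPLA2 enzyme probe labeling above about 50%, limit read from the data; inactive means inhibition below that limit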;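 further: loss of FP-Rh probe labeling of the LYPLA2 gel band measured as band density; 0% = DMSO only control band and 100% = blank gel background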
* marks the source's active call; other numbers are inactive results; . = not tested or not shown. Hits are enriched below; roughly 1% of the tested compounds scored in any of these assays.

SMILES	LYPLA2 counter	proCasp7 act	Fam108B counter	LYPLA1 counter	PME-1 inh	proCasp3 act	LYPLA2 confirm	others
CCN(CC(=O)Nc1ccc(OC)cc1)C(=O)c1cc(S(=O)(=O)N(C)C)ccc1N1CCCC1	-5.3	0.8	0.6	-0.7	0.7	-0.9	.
CN1CCN(C(=O)c2ccc3c(c2)N(C)C(=O)/C(=C/c2cccc(Cl)c2)S3)CC1	4.3	1.5	0.4	0.6	21.0	-0.3	.
COc1ccc(C2NS(=O)(=O)N=C2N)cc1 (stereo not given)	32.1*	8.0	3.7	4.4	1.9	7.0	-6.7
Cc1ccc(OCCC(=O)N(CC(=O)Nc2ccccc2C(F)(F)F)Cc2ccco2)cc1	2.9	0.5	-0.6	-0.5	3.1	7.7	.
CC(=O)c1ccc(N2CCN(c3ccc(C(F)(F)F)cn3)CC2)cc1	45.5*	-12.5	0.1	0.8	7.2	-6.0	41.5*
CCN(CC)CCNC(=O)c1cn(CC)c2ccc(S(=O)(=O)N(C)C3CCCCC3)cc2c1=O	2.6	9.8	-3.0	-2.1	22.2	3.6	.
COc1ccc(N2CCN(C(=O)C3CCCN(S(=O)(=O)c4ccc(F)cc4)C3)CC2)cc1 (stereo not given)	2.2	9.6	2.3	3.0	1.2	-1.1	.
Cc1ccc(S(=O)(=O)N2[C@@H](c3ccc(Br)cc3)C(C(=O)O)=CC[C@H]2c2cccs2)cc1	.	11.0	.	.	.	5.9	.
O=C(NCCCl)Nc1ccccc1OCCOc1ccccc1NC(=O)NCCCl	-1.5	2.2	-3.5	2.4	1.8	-9.7	.
CC(=O)NC(Cc1ccc(F)cc1)C(=O)NC1CCN(C(=O)Nc2ccc(F)cc2)CC1 (stereo not given)	0.1	0.9	-0.5	-0.7	-1.4	2.5	.
CCN(C(=O)[C@@H]1CCCN1C(=O)c1cccs1)c1nc2cc(Cl)ccc2s1	-17.2	9.3	-7.5	-11.2	-8.6	3.2	.
COc1ccc(CN(C)C(=O)c2ccc(Cl)c(S(=O)(=O)NCc3cccnc3)c2)cc1F	3.6	-4.5	.	3.9	9.1	12.7	.
CCC(OCC(O)CN1CCN(CCN2C(=O)c3cccc4cccc(c34)C2=O)CC1)c1ccccc1 (stereo not given)	44.9*	-9.2	1.7	3.1	-9.2	1.9	46.2*
COc1ccc(N2CCN(C(=O)COc3ccc(S(=O)(=O)N4CCOCC4)cc3C)CC2)cc1	28.2*	-1.7	1.8	6.0	-1.4	-2.0	30.5*
CSCCC1NC(=O)N(CC(=O)N2N=C(c3ccc(Cl)cc3)CC2c2ccco2)C1=O (stereo not given)	41.4*	8.3	-7.7	0.4	-5.4	6.9	36.8*
Cc1onc(-c2ccccc2)c1C(=O)OCc1nnc(-c2ccc([N+](=O)[O-])cc2)o1	28.2*	-8.8	.	-0.3	2.2	4.3	28.4*
C/C(=N\OC(=O)c1ccccc1)c1cc(-c2ccc(Cl)cc2)no1	5.2	8.3	1.1	-0.3	-5.8	5.8	.
O=C(O/N=C\c1ccc(N2CCOCC2)c([N+](=O)[O-])c1)c1ccccc1Cl	41.2*	15.5	3.0	0.0	-0.8	-5.9	43.3*
COc1ccc(-c2cc(C3CCN(C(=O)OC(C)(C)C)CC3)[nH]n2)cc1	26.6*	-10.5	1.0	5.8	-3.4	2.5	17.8
Cc1c(NC(=O)/C=C/c2cn(-c3ccccc3)nc2-c2ccc(F)cc2)c(=O)n(-c2ccccc2)n1C	31.2*	-5.9	-6.8	-7.7	-5.8	5.4	30.4*
CC(=O)Nc1ccc(N2CCN(c3ccc(C(F)(F)F)cn3)CC2)nc1	52.3*	6.9	-4.3	3.9	-2.5	3.0	51.0*	LYPLA2 gel ABPP=27.0
Cc1ccc(NC(=O)CCC(=O)OCC(=O)c2ccc(Oc3ccc([N+](=O)[O-])cc3)cc2)c(C)c1	29.0*	-1.9	0.4	-0.4	3.6	-3.4	25.9*
CCOc1ccccc1NC(=O)CSc1nc2nc(-c3cccs3)cc(C(F)(F)F)c2c(=O)[nH]1	-11.8	1.2	-11.3	-6.2	-0.8	-26.1	.
COC(=O)[C@H](CCSC)NC(=O)Cn1cnc(C(=O)Nc2ccc(C)c(C)c2)n1	.	10.1	.	.	.	1.8	.
O=C(NCc1ccccn1)c1ccc(OC2CCN(Cc3cccs3)CC2)cc1	28.0*	4.0	-0.6	-1.9	2.3	1.1	6.3
SMILES	LYPLA2 counter	proCasp7 act	Fam108B counter	LYPLA1 counter	PME-1 inh	proCasp3 act	LYPLA2 confirm	others
Cc1ccc(-n2nc3c(c2NC(=O)c2ccc4c(c2)OCO4)CS(=O)(=O)C3)c(C)c1	-1.1	4.2	0.7	-0.5	0.2	1.4	.
COc1ccc(/C=C/C(=O)OCC(=O)NCc2ccccc2Cl)cc1OC	.	3.7	.	.	.	3.3	.
CC(C)CCN1CC(=O)N2Cc3[nH]c4ccccc4c3C[C@H]2C1=O	60.2*	3.8	-0.3	2.4	0.5	6.0	55.9*	LYPLA2 gel ABPP=14.0
Cc1cc(NC(=O)CSc2nnc(-c3ccccc3F)n2N)no1	.	7.8	.	.	.	7.7	.
CCC1CCC(c2nnc(-c3ccc([N+](=O)[O-])cc3)o2)CC1 (stereo not given)	49.3*	4.4	3.9	6.0	-2.3	-0.8	51.3*	LYPLA2 gel ABPP=23.0
O=C(CCCCCCCCN1C(=O)c2ccccc2C1=O)N1CCOCC1	3.3	-3.2	-0.7	-1.0	-4.0	-3.5	.
O=C(/C=C/c1ccc([N+](=O)[O-])cc1)N1CCN(Cc2ccccc2)CC1	31.8*	-1.4	-1.4	5.5	3.8	5.1	39.5*
COc1cc(/C=N/N(c2ccccc2)c2ccccc2)ccc1O	-2.0	-4.4	-1.4	-0.9	9.3	0.5	.
O=C1[C@@H]2Cc3c([nH]c4ccccc34)CN2C(=O)CN1CCCCCO	29.8*	0.2	-3.2	-1.2	-11.1	0.8	20.2
CC1CCCN(C(=O)CN2C(=O)C(C)Oc3ccccc32)C1 (stereo not given)	28.9*	4.6	1.3	5.2	1.0	1.3	-2.5
CC(=O)c1ccc(N2CCN(C(=O)C3CCN(S(=O)(=O)c4ccc5c(c4)CC(C)N5C(C)=O)CC3)CC2)cc1 (stereo not given)	73.9*	-9.0	-8.4	1.3	2.3	8.4	72.7*	LYPLA2 gel ABPP=64.0*
O=C(CCN1CCCCC1=O)NC1CCCc2c1cnn2-c1ccccc1F (stereo not given)	0.7	7.9	1.9	0.5	3.5	4.0	.
COc1ccc(N2CCN(C(=O)CSc3nc4[nH]ncc4c(=O)n3-c3ccc(Br)cc3)CC2)cc1	46.9*	5.1	3.8	12.1	-0.9	-2.9	42.2*
Cc1ccc(C(=O)O)cc1NC(=S)NC(=O)c1ccc(COc2ccccc2)cc1	46.3*	-9.3	-4.3	3.9	-8.1	-8.8	51.4*	LYPLA2 gel ABPP=23.0
C=CCc1ccccc1OCC(O)CN1CCN(CCN2C(=O)c3cccc4cccc(c34)C2=O)CC1 (stereo not given)	26.6*	10.2	-8.2	4.8	-4.6	3.0	36.8*
Cc1ccc(C(C)C)c(OCCNC(=S)Nc2cccc3ccccc23)c1	-16.4	1.6	-6.0	-8.7	-5.4	4.9	.
Cc1ccc(S(=O)(=O)Nc2ccccc2-c2ccccc2NS(=O)(=O)c2ccc(C)cc2)cc1	1.4	16.4	4.1	-4.6	5.0	12.1	.
